A selection: hits, their analogues and other compounds. The true share with any hit is near 2%.
NR1D1 modulator: modulates human Rev-erb alpha binding to DNA. P20393. Rev-erbα–FITC-DNA binding, fluorescence polarization, 90 min. activity, % at 10 µM. 0.79% of 370,000 active. AID 1259318;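 active means activity above about 14%, limit read from the data; passing the limit was not always enough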;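 further: 0% = DMSO wells with 35 nM protein and 100% = DMSO wells with 750 nM protein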
Target sequence (P20393 whole entry, looked up): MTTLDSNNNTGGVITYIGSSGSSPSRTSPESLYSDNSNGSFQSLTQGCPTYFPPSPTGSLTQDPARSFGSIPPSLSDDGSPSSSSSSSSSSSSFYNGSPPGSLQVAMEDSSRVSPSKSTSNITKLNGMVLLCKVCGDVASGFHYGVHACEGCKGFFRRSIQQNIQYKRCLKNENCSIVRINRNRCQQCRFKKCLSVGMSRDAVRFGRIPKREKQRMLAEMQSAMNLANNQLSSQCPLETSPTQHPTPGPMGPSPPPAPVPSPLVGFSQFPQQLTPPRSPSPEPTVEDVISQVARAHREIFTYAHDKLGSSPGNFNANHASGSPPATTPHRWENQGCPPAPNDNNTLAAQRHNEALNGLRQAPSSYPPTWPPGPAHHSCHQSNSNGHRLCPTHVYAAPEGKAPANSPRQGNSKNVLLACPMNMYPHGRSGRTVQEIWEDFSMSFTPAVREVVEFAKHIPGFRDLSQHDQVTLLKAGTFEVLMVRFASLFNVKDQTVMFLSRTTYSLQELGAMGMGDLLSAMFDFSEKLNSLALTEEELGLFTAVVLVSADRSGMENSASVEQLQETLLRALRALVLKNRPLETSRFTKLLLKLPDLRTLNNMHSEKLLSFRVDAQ
Neddyl block: inhibitors of human cullin neddylation; P61081+Q13564; TR-FRET cullin neddylation, biochemical; calls only at 25 µM; 0.58% of 360,000 active; in the data active means inhibition above about 36%
NR2E3 ag-1: agonists of human nuclear receptor NR2E3; Q9Y5X4; GST-NR2E3/biotin-RetCOR TR-FRET, 1536-well; inhibition of corepressor binding, % at 4.78 µM; 0.12% of 320,000 active; AID 2300;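 active means percent inhibition above the cutoff of mean plus 3 SD of all tested compounds, set per screening campaign, cut at about 20% in these data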;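 further: 0% = DMSO wells and 100% = biotin wells as full block of FRET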
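Material: NR2E3–RetCOR corepressor complex / Amount: 1.35 nM GST-NR2E3 / Medium: Tris pH 7.5 / Compound: single nominal compound dose of 4.8 µM / Incubation: 5 h at 4 °C / Technique: TR-FRET, Eu(K)-anti-GST donor, streptavidin-D2 acceptor, ex 340, em 617/671 nm / Read-out basis: percent loss of FRET ratio relative to control wells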
PG9 binder: small molecules binding HIV-1 gp120 antibody PG9 | inhibition, % at 6.7 µM | TR-FRET gp120-PG9 antibody binding | 0.43% of 360,000 active; in the data active means inhibition above about 8.5%
NR2E3 ag-2: human photoreceptor-specific nuclear receptor agonism; Q9Y5X4; CHO-S Gal4-NCOR/VP16-NR2E3 two-hybrid, luciferase; inhibition of corepressor binding, % at 3.98 µM; 0.35% of 360,000 active;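 active means inhibition above the mean of all tested compounds plus 3 SD, cut at about 70% in these data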;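 further: 0% = DMSO with NR2E3 transfected cells and 100% = cells lacking NR2E3 construct; higher means lower luciferase signal from less NR2E3 corepressor binding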
Neddyl inh conf: cullin neddylation inhibition, confirmation; TR-FRET cullin neddylation biochemical assay; AID 652217; calls only at 25 µM; 13% of 1,800 active; shares compounds with Neddyl block; in the data active means inhibition above about 40%;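 further: neddylation substrate is the cullin 1 ring ligase complex with SKP2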
An asterisk follows results filed as active; ! = a repeat was not active.

Results for COCCCn1c(C)cc(C(=O)CN2c3cccc4cccc(c34)S2(=O)=O)c1C ?
NR1D1 modulator: 6; Neddyl block: active; NR2E3 ag-1: 0; PG9 binder: -1; NR2E3 ag-2: -15; Neddyl inh conf: inactive

What do the screens show for `CCOC(=O)C1CCCN(c2nc3ccccc3nc2NS(=O)(=O)c2ccc(C)cc2)C1` (stereo not given)?
NR1D1 modulator: 1; Neddyl block: active; NR2E3 ag-1: 0; PG9 binder: -3; NR2E3 ag-2: 0; Neddyl inh conf: active

What do the screens show for `Cc1csc2c(N3CCN(C(=O)NC(C)(C)C)CC3)ncnc12`?
NR1D1 modulator: 7; Neddyl block: inactive; NR2E3 ag-1: 0; PG9 binder: 0; NR2E3 ag-2: 8

Results for C[C@H](O)C#Cc1ccc2c(c1)O[C@@H](CN(C)Cc1ccc(-c3ccccc3)cc1)[C@H](C)CN([C@@H](C)CO)S2(=O)=O ?
NR1D1 modulator: -3; Neddyl block: inactive; PG9 binder: -3; NR2E3 ag-2: -13

Results for COC(=O)[C@@H]1CC(=O)O[C@H](C)C/C=C/C=C/[C@H](O)[C@H](C)C[C@H](CC=O)[C@H](OC2O[C@H](C)[C@@H](OC3C[C@@](C)(O)[C@@H](OC(=O)CC(C)C)[C@H](C)O3)[C@H](N(C)C)[C@H]2O)[C@H]1OC (stereo not given in full) ?
NR1D1 modulator: -3

Results for COCCn1c(SCC(=O)Nc2cc(C)on2)nc2ccccc2c1=O ?
NR1D1 modulator: 2; Neddyl block: inactive; NR2E3 ag-1: 2; PG9 binder: -1; NR2E3 ag-2: -5

What do the screens show for `CCN(CC)Cc1c(O)ccc2c(-c3ccccc3)cc(=O)oc12`?
NR1D1 modulator: 6; Neddyl block: active; NR2E3 ag-1: 1; PG9 binder: 0; NR2E3 ag-2: -11; Neddyl inh conf: inactive

How did NNC(=O)c1oc2nc(-c3ccccc3)cc(-c3ccccc3)c2c1N do in these assays?
NR1D1 modulator: -2; Neddyl block: active; NR2E3 ag-1: 2; PG9 binder: 2; NR2E3 ag-2: -43; Neddyl inh conf: inactive

What do the screens show for `CCc1nnc(NC(=O)CSc2nnc(-c3ccccc3O)n2-c2ccc(C)cc2C)s1`?
NR1D1 modulator: -6; Neddyl block: active; NR2E3 ag-1: 2; PG9 binder: -1; NR2E3 ag-2: -153; Neddyl inh conf: inactive

Results for O=C(Nc1ccc(NS(=O)(=O)c2ccccc2)cc1)c1ccc(Cl)cc1 ?
NR1D1 modulator: -4; Neddyl block: inactive; NR2E3 ag-1: -2; PG9 binder: 1; NR2E3 ag-2: 8

How did Nc1[nH]c(C(=O)c2ccc(Br)cc2)c(-c2ccncc2)c1C(=O)NCCc1c[nH]c2ccccc12 do in these assays?
NR1D1 modulator: 13; PG9 binder: 1

What do the screens show for `CNc1cccnc1C=NNC(N)=S`?
NR1D1 modulator: 11; Neddyl block: active; PG9 binder: -3; NR2E3 ag-2: 40

Results for CCCn1c(/C=C/c2ccccc2)nc2ccccc21 ?
NR1D1 modulator: 0; NR2E3 ag-1: 2; PG9 binder: 1; NR2E3 ag-2: -59

How did O=C(Nc1ccccc1)N1N=C(c2cccs2)CC1c1cccs1 (stereo not given) do in these assays?
NR1D1 modulator: -5; Neddyl block: active; NR2E3 ag-1: 1; PG9 binder: 0; NR2E3 ag-2: 9; Neddyl inh conf: inactive

How did CC(C)[C@@H](NC(=O)OC(C)(C)C)c1cc(C(=O)c2c(-c3ccccc3)[nH]c3ccccc23)c(N)s1 do in these assays?
NR1D1 modulator: 4; Neddyl block: inactive; PG9 binder: -1

How did CC(=O)c1cc(-c2ccccc2)n(CC(=O)NCc2ccccc2)c1C do in these assays?
NR1D1 modulator: -8

What do the screens show for `O=C(c1nc2nc(-c3ccccc3)cc(C(F)(F)F)n2n1)N1CCOCC1`?
NR1D1 modulator: -3; Neddyl block: inactive; NR2E3 ag-1: 1; PG9 binder: -1; NR2E3 ag-2: 17

How did Cc1c(Oc2ccc(C(F)(F)F)cc2[N+](=O)[O-])ccc2c3c(c(=O)oc12)CCC3 do in these assays?
NR1D1 modulator: 2; Neddyl block: active; NR2E3 ag-1: -3; PG9 binder: -4; NR2E3 ag-2: 9; Neddyl inh conf: inactive

What do the screens show for `Cc1cc(C)c(O)c(CN(C)Cc2cc(Cl)cc(Cl)c2O)c1`?
NR1D1 modulator: -9; Neddyl block: active; PG9 binder: -1; NR2E3 ag-2: -16; Neddyl inh conf: inactive

Results for Cc1ccc2[nH]c(=O)c(C3=NN(C(=O)CCC(=O)O)C(c4cccs4)C3)c(-c3ccccc3)c2c1 (stereo not given) ?
NR1D1 modulator: -9; Neddyl block: active; NR2E3 ag-1: 1; PG9 binder: -2; NR2E3 ag-2: -11; Neddyl inh conf: inactive

What do the screens show for `Cc1occc1C(=O)N1CCN(c2ccccc2)CC1`?
NR1D1 modulator: -1; Neddyl block: inactive; NR2E3 ag-1: 1; PG9 binder: -1; NR2E3 ag-2: -8

What do the screens show for `CS(=O)(=O)N(CC(=O)N/N=C/c1cccc2c1OCCO2)c1ccccc1Br`?
NR1D1 modulator: 1; Neddyl block: active; NR2E3 ag-1: 2; PG9 binder: -1; NR2E3 ag-2: 5; Neddyl inh conf: active

What do the screens show for `COc1ccc(-c2nc(CSCC(=O)NCC3CCCO3)c(C)o2)cc1OC` (stereo not given)?
NR1D1 modulator: -4; Neddyl block: inactive; NR2E3 ag-1: 0; PG9 binder: 1; NR2E3 ag-2: -14

How did O=C(N=Nc1c(O)[nH]c2c(Cl)cc(Cl)cc12)c1ccccc1O do in these assays?
NR1D1 modulator: -9; PG9 binder: -2

What do the screens show for `CCCN(CCC)S(=O)(=O)c1ccc(C(=O)Nc2cc3oc4ccccc4c3cc2OC)cc1`?
NR1D1 modulator: -2; Neddyl block: active; NR2E3 ag-1: -6; PG9 binder: -2; NR2E3 ag-2: -10; Neddyl inh conf: inactive

Results for O=c1cc(CCl)[nH]c2nc3ccccc3n12 ?
NR1D1 modulator: -4; Neddyl block: active; NR2E3 ag-1: 1; PG9 binder: -2; NR2E3 ag-2: 17; Neddyl inh conf: inactive

Results for C=CCNC(=O)/C(C#N)=C/c1c(N2CCCCCC2)nc2ccccn2c1=O ?
NR1D1 modulator: -2; Neddyl block: active; NR2E3 ag-1: 1; PG9 binder: 1; NR2E3 ag-2: -12; Neddyl inh conf: inactive

What do the screens show for `CCN1C(=O)CCN(C2CCCC2)c2nc(Nc3ccc(C(=O)NC4CCN(C)CC4)cc3OC)ncc21`?
NR1D1 modulator: -2; Neddyl block: active; PG9 binder: -3; NR2E3 ag-2: 10; Neddyl inh conf: inactive

How did CCNC(=O)CSc1nc2sccc2c(=O)n1-c1ccccc1 do in these assays?
NR1D1 modulator: 3; Neddyl block: inactive; NR2E3 ag-1: -1; PG9 binder: 1; NR2E3 ag-2: -18

Results for Cc1ccc(NC(=O)CSc2nc3cc(C(=O)NCC4CCCO4)ccc3c(=O)n2CC2CCCO2)cc1 (stereo not given) ?
NR1D1 modulator: 8; Neddyl block: inactive; PG9 binder: 1; NR2E3 ag-2: -2

Source: PubChem BioAssay (several laboratories)
